Source: PubChem BioAssay (several laboratories)
AI-2 QS mod = modulators of Vibrio harveyi AI-2 quorum sensing system | Vibrio harveyi JMH597 AI-2 luminescence/OD600 ratio, 9 h; stronger effect = lower value; strain lacks LuxN and CqsS sensors; 0 = neutral-control median | activity change, % at 7.5 µM | 0.4% of 300,000 active; in the data active means activity change below about -75%, passing the limit was not always enough;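 further: luminescence divided by OD600 gain over 9 h not by final OD600 alone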
TbMetRS inhib = Trypanosoma brucei MetRS inhibition. inhibition, % at 11.9 µM. purified T. brucei MetRS, ATP depletion, Kinase-Glo luminescence. 0.4% of 360,000 active;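 active means inhibition above a per-plate cutoff of the control wells' mean inhibition plus 3 SD, cut at about 5.5% in these data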;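 further: 0% = DMSO wells median and 100% = median of wells with control inhibitor compound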
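Material: parasite MetRS enzyme / Replication: singlicate, one well per compound / Signal: luminescence of leftover ATP / Schedule: 2 h aminoacylation at 25 °C after 15 min preincubation / Medium: HEPES-MgCl2-KCl buffer plus DTT, spermine, BSA, pyrophosphatase / Doses: 11.9 µM single point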
MsrA inh = bovine MsrA inhibition. inhibition, % at 15.5 µM. purified bovine MsrA, absorbance read-out. 0.75% of 360,000 active. AID 651718; in the data active means inhibition above about 4.5%;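 further: 0% = vehicle wells with enzyme and 100% = reference inhibitor wells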
m5-HT2A agonist = mouse HTR2A agonism via beta-arrestin recruitment; CHO-K1 mHTR2A beta-arrestin complementation, luminescence; percent of 30 µM serotonin response; activation, % at 7.6 µM; 0.66% of 360,000 active; P35363;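 active means activation above a run cutoff, the mean activation of all tested compounds plus 3 SD, cut at about 14% in these data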;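 further: 0% = plate median of compound wells and 100% = 30 µM serotonin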
MsrA act = bovine methionine sulfoxide reductase A activation; activation, % at 10.6 µM; purified bovine MsrA, absorbance read-out; 0.3% of 360,000 active; in the data active means activation above about 7.5%;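 further: 0% = vehicle and 100% = reference activator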
AHR activator = activates the human aryl hydrocarbon receptor; P35869; AHR-responsive luciferase reporter cells, luminescence; activation, % at 5 µM; 2.5% of 320,000 active; in the data active means activation above about 47%;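 further: 0% = vehicle wells and 100% = reference agonist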
Tb MetRS conf = Trypanosoma brucei MetRS inhibition confirmed | AID 624412 | shares compounds with TbMetRS inhib | T. brucei MetRS enzyme, luminescence (ATP depletion) | inhibition, % at 11.9 µM | 93% of 1,400 active; in the data active means inhibition above about 7%
Jurkat tox = counter-screen for T. brucei MetRS inhibitors: Jurkat cell cytotoxicity; Jurkat cells viability, ATP luminescence; shares compounds with TbMetRS inhib; 12% of 1,400 active; AID 624413; inhibition, % at 8.3 µM; in the data active means inhibition above about 15%;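 further: 0% = vehicle and 100% = reference inhibitor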
TbMetRS FP orth = T. brucei MetRS inhibition, orthogonal assay; shares compounds with TbMetRS inhib; inhibition, % at 11.9 µM; 44% of 1,400 active; purified T. brucei MetRS, fluorescence polarization; in the data active means inhibition above about 17%;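 further: 0% = vehicle wells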
Active calls of the source: *; x = no result given. Only some compounds are listed: those with a hit (about 4.4% of all), similar ones and a draw of the others.

SMILES | AI-2 QS mod | TbMetRS inhib | MsrA inh | m5-HT2A agonist | MsrA act | AHR activator | Tb MetRS conf | Jurkat tox | TbMetRS FP orth
NS(=O)(=O)c1ccc(N=Nc2c(O)ccc3ccccc23)cc1 | 13 | 0 | 1 | -1 | -1 | 4 | x | x | x
Cn1nc(-c2ccccn2)nc2c(=O)n(C)c(=O)nc1-2 | -92* | 31* | 0 | 13 | 59* | -14 | 31* | 66* | 9
Cc1ccc(-c2nnc(NCc3nc4ccccc4[nH]3)c3ccccc23)cc1S(=O)(=O)N(C)C | 20 | 13* | 1 | 7 | -6 | 20 | 24* | 4 | 16
NS(=O)(=O)c1ccc(NC(=O)c2c(F)cccc2Cl)cc1 | 22 | 7.9* | -1 | 3 | -1 | 0 | 4 | -4 | 1
O=C(Nc1ccccc1)[C@@H]1CC=C[C@@H]2CCN(Cc3ccc(Cl)c(Cl)c3)C(=O)[C@@H]21 | 22 | 0 | 0 | -2 | -1 | 2 | x | x | x
OC(c1cc(F)cc(Cl)c1)c1ncc(-c2cccc(C(F)(F)F)c2)[nH]1 (centres undefined) | x | 16* | 0 | 5 | -2 | x | 45* | 4 | 31*
Cc1[nH]c2ccccc2c1C(=O)C(=O)N1CCN(c2ccccc2Cl)CC1 | 44 | 9.0* | 1 | 3 | -4 | 4 | 28* | -4 | 15
CSCC[C@H](NC(=O)c1ccc(Cl)c([N+](=O)[O-])c1)c1nc2ccccc2[nH]1 | 0 | 56* | 0 | -3 | -3 | 4 | 73* | 9 | 43*
CC(C)C(=O)Nc1cccc(-c2cn3ccccc3n2)c1 | 15 | -1 | 0 | 3 | -7 | 8 | x | x | x
CCC(=O)Nc1cc2c(cc1Cl)-c1ccccc1C2 | x | 0 | 0 | -7 | -3 | x | x | x | x
Cc1ccc(Cn2ncc(Cl)c(Cl)c2=O)cc1 | 12 | 0 | -1 | 1 | -2 | 2 | x | x | x
N#Cc1c(N)n(C2OC(CO)C(O)C2O)c2ncnc(N)c12 (centres undefined) | x | 7.8* | -1 | -7 | -2 | x | 30* | 97* | 10
O=C(CCN1CCN(Cc2ccccc2)CC1)Nc1cccc(Br)c1 | 12 | -1 | 0 | 0 | -1 | 1 | x | x | x
COc1cc(C(=O)Nc2cccc(NC(=O)c3ccccc3)c2)cc(OC)c1OC | 9 | 1 | 0 | 5 | -2 | 0 | x | x | x
CCOC(=O)c1ccc(NC(=O)c2nc[nH]c2C(=O)N[C@@H](CC(C)C)C(=O)OC(C)(C)C)cc1 | 8 | 0 | 0 | 4 | -10 | 9 | x | x | x
Cc1ccc2nc(-c3ccc(SCC(=O)Nc4nnc(C)s4)nc3)[nH]c2c1 | 4 | 4 | 2 | 4 | -6 | 42 | x | x | x
Cc1cccc(CC(=O)c2c[nH]c3ccccc23)c1 | 18 | 11* | -1 | 4 | -2 | 0 | 22* | 10 | 13
COc1ccc(Nc2nnc(SCC(=O)N(CC(C)C)C3CCS(=O)(=O)C3)s2)cc1 (centres undefined) | x | 11* | 0 | -3 | 0 | x | 29* | 9 | 18*
COc1ccc(O)c(/C=N/NC(=S)Nc2cccnc2)c1 | 25 | 0 | 3 | -1 | 2 | 27 | x | x | x
Cc1cc2c(c(=O)n1CC1CCCO1)C(c1ccc3c(c1)OCO3)C(C#N)=C(N)O2 (centres undefined) | 23 | 60* | 0 | 0 | -7 | 1 | 75* | -3 | 49*
CCc1nc2c(OCC(=O)C(C)(C)C)cccn2c1N(C)C(=O)c1ccco1 | x | 0 | 0 | 6 | -1 | x | x | x | x
O=C(CN1CCSC1=NCc1ccccc1)c1ccc(Cl)cc1 | 34 | 19* | 1 | -4 | -8 | 1 | 43* | 12 | 18*
COc1ccc(CN(C(=O)c2ccc(-c3ccccc3)[nH]2)C(C(=O)NC(C)(C)C)c2ccncc2)cc1 (centres undefined) | 31 | 76* | -1 | 0 | -4 | 9 | 33* | 8 | 16
